Measured values from ChEMBL document CHEMBL1151833, “Cytotoxic oleanane triterpene saponins from Albizia chinensis” (J Nat Prod, 2009).

How the values were obtained:
HCT-8 = assay: Cytotoxicity against human HCT8 cells after 96 hrs by MTT assay; format: functional, cell-based; details: HCT-8, 96 h
How it was run: (§1)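 Cells kept in RPMI 1640 with 10% FBS, penicillin and streptomycin, at 37 °C in 5% CO2. Seeded at 1.5 × 10^3 cells per well and left 24 h. Compounds added in DMSO, five concentrations over a final 0.01-10 […], each in three parallel wells, for 96 h. MTT (0.2%) added for 4 h, formazan dissolved in DMSO, read at 570 nm. IC50 taken from dose-response curves as 50% loss of optical density versus DMSO control.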

Bel-7402 = assay: Cytotoxicity against human Bel7402 cells after 96 hrs by MTT assay; format: functional, cell-based; details: Bel-7402, 96 h; how it was run: as §1
BGC-823 = assay: Cytotoxicity against human BGC823 cells after 96 hrs by MTT assay; format: functional, cell-based; details: BGC-823, 96 h; how it was run: as §1
A549 = assay: Cytotoxicity against human A549 cells after 96 hrs by MTT assay; format: functional, cell-based; details: A549, 96 h; how it was run: as §1
A2780 = assay: Cytotoxicity against human A2780 cells after 96 hrs by MTT assay; format: functional, cell-based; details: A2780, 96 h; how it was run: as §1
[1] = Toxicity in rabbit erythrocytes assessed as hemolytic activity; format: cell-based, Oryctolagus cuniculus, Erythrocyte
How it was run: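 Rabbit erythrocytes prepared by the Chinese Pharmacopoeia method. Compounds tested at 0.01, 0.05, 0.1, 0.5, 2.5, 10 and 100 µM using a procedure adapted from the literature. Result given as HC50.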

**Q.** Which IC50 (HCT-8) does the source give for `C=C[C@](C)(CC/C=C(\C)C(=O)O[C@H]1[C@H](O)[C@@H](O)[C@H](O[C@](C)(C=C)CC/C=C(\CO)C(=O)O[C@H]2C[C@]3(C(=O)O[C@@H]4O[C@H](CO)[C@@H](O)[C@H](O)[C@H]4O[C@@H]4O[C@@H](C)[C@H](O[C@@H]5O[C@@H](CO)[C@H](O)[C@H]5O)[C@@H](O[C@@H]5O[C@H](CO)[C@@H](O)[C@H](O)[C@H]5O)[C@H]4O)[C@H](O)C[C@]4(C)C(=CC[C@@H]5[C@@]6(C)CC[C@H](O[C@@H]7O[C@H](CO[C@@H]8OC[C@H](O)[C@H](O)[C@H]8O[C@@H]8OC[C@@H](O)[C@H](O)[C@H]8O)[C@@H](O)[C@H](O)[C@H]7O[C@@H]7O[C@H](CO)[C@@H](O)[C@H](O)[C@H]7O)C(C)(C)[C@@H]6CC[C@]54C)[C@@H]3CC2(C)C)O[C@@H]1C)O[C@@H]1O[C@H](C)[C@@H](O)[C@H](O)[C@H]1O` [ALBIZOSIDE C] here?
**A.** 400 nM

**Q.** What about the IC50 (Bel-7402) of the same compound?
**A.** 400 nM

**Q.** What about the IC50 (BGC-823) of the same compound?
**A.** 1700 nM

**Q.** And the IC50 (A549)?
**A.** 10 nM

**Q.** What about the IC50 (A2780) of the same compound?
**A.** 300 nM

**Q.** What about the HC50 [1] of the same compound?
**A.** 700 nM

**Q.** For `C=C[C@](C)(CC/C=C(\CO)C(=O)O[C@H]1C[C@]2(C(=O)O[C@@H]3O[C@H](CO)[C@@H](O)[C@H](O)[C@H]3O[C@@H]3O[C@@H](C)[C@H](O[C@@H]4O[C@@H](CO)[C@H](O)[C@H]4O)[C@@H](O[C@@H]4O[C@H](CO)[C@@H](O)[C@H](O)[C@H]4O)[C@H]3O)[C@H](O)C[C@]3(C)C(=CC[C@@H]4[C@@]5(C)CC[C@H](O[C@@H]6O[C@H](CO[C@@H]7O[C@H](C)[C@H](O)[C@H](O)[C@H]7O[C@@H]7OC[C@@H](O)[C@H](O)[C@H]7O)[C@@H](O)[C@H](O)[C@H]6O)C(C)(C)[C@@H]5CC[C@]43C)[C@@H]2CC1(C)C)O[C@@H]1O[C@H](C)[C@@H](O)[C@H](O)[C@H]1O` [PROSAPOGENIN 10], which IC50 (HCT-8) is on record?
**A.** > 10000 nM

**Q.** What about the IC50 (Bel-7402) of the same compound?
**A.** > 10000 nM

**Q.** And the IC50 (BGC-823)?
**A.** > 10000 nM

**Q.** What about the IC50 (A549) of the same compound?
**A.** > 10000 nM

**Q.** And the IC50 (A2780)?
**A.** > 10000 nM

**Q.** And the HC50 [1]?
**A.** 128000 nM

**Q.** For `C=C[C@](C)(CC/C=C(\CO)C(=O)O[C@H]1[C@H](O[C@](C)(C=C)CC/C=C(\C)C(=O)O[C@H]2[C@H](O)[C@@H](O)[C@H](O[C@](C)(C=C)CC/C=C(\CO)C(=O)O[C@H]3C[C@]4(C(=O)O[C@@H]5O[C@H](CO)[C@@H](O)[C@H](O)[C@H]5O[C@@H]5O[C@@H](C)[C@H](O[C@@H]6O[C@@H](CO)[C@H](O)[C@H]6O)[C@@H](O[C@@H]6O[C@H](CO)[C@@H](O)[C@H](O)[C@H]6O)[C@H]5O)[C@H](O)C[C@]5(C)C(=CC[C@@H]6[C@@]7(C)CC[C@H](O[C@@H]8O[C@H](CO[C@@H]9O[C@H](C)[C@H](O)[C@H](O)[C@H]9O[C@@H]9OC[C@@H](O)[C@H](O)[C@H]9O)[C@@H](O)[C@H](O)[C@H]8O)C(C)(C)[C@@H]7CC[C@]65C)[C@@H]4CC3(C)C)O[C@@H]2C)O[C@H](C)[C@@H](O)[C@@H]1O)O[C@@H]1O[C@H](C)[C@@H](O)[C@H](O)[C@H]1O` [ALBIZOSIDE A], which IC50 (HCT-8) is on record?
**A.** 5600 nM

**Q.** And the IC50 (Bel-7402)?
**A.** 2600 nM

**Q.** And the IC50 (BGC-823)?
**A.** 1600 nM

**Q.** What about the IC50 (A549) of the same compound?
**A.** 1900 nM

**Q.** What about the IC50 (A2780) of the same compound?
**A.** 1300 nM

**Q.** What about the HC50 [1] of the same compound?
**A.** 400 nM

**Q.** For `CC[C@@]1(O)C(=O)OCc2c1cc1n(c2=O)Cc2cc3ccccc3nc2-1` [CAMPTOTHECIN], which IC50 (A2780) is on record?
**A.** 300 nM

**Q.** With `C=C[C@](C)(CC/C=C(\CO)C(=O)O[C@H]1[C@H](O[C@](C)(C=C)CC/C=C(\C)C(=O)O[C@H]2[C@H](O)[C@@H](O)[C@H](O[C@](C)(C=C)CC/C=C(\CO)C(=O)O[C@H]3C[C@]4(C(=O)O[C@@H]5O[C@H](CO)[C@@H](O)[C@H](O)[C@H]5O[C@@H]5O[C@@H](C)[C@H](O[C@@H]6O[C@@H](CO)[C@H](O)[C@H]6O)[C@@H](O[C@@H]6O[C@H](CO)[C@@H](O)[C@H](O)[C@H]6O)[C@H]5O)[C@H](O)C[C@]5(C)C(=CC[C@@H]6[C@@]7(C)CC[C@H](O[C@@H]8O[C@H](CO[C@@H]9O[C@H](C)[C@H](O)[C@H](O)[C@H]9O[C@@H]9OC[C@@H](O)[C@H](O)[C@H]9O)[C@@H](O)[C@H](O)[C@H]8O[C@@H]8O[C@H](CO)[C@@H](O)[C@H](O)[C@H]8O)C(C)(C)[C@@H]7CC[C@]65C)[C@@H]4CC3(C)C)O[C@@H]2C)O[C@H](C)[C@@H](O)[C@@H]1O)O[C@@H]1O[C@H](C)[C@@H](O)[C@H](O)[C@H]1O` [ALBIZOSIDE B] as the compound, how does the IC50 (HCT-8) read?
**A.** 1300 nM

**Q.** What about the IC50 (Bel-7402) of the same compound?
**A.** 1300 nM

**Q.** And the IC50 (BGC-823)?
**A.** 3800 nM

**Q.** And the IC50 (A549)?
**A.** 300 nM

**Q.** And the IC50 (A2780)?
**A.** 1200 nM

**Q.** What about the HC50 [1] of the same compound?
**A.** 700 nM
